Screening results deposited in PubChem by Johns Hopkins Ion Channel Center.
TRPC4 agonist: TRPC4 (mouse) channel activation. HEK293 TRPC4beta/mu-opioid, Fluo4 calcium fluorescence; hits give high values. B-score at 10 µM. hit rate 0.49% among 310,000. AID 2237;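 active means B-score above 5 SD of library B-scores, and initial fluorescence ratio not above library mean plus 5 SD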;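 further: positive B-score marks a calcium rise read as TRPC4 activation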
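system = HEK293 cells stably co-expressing mouse TRPC4beta and mu-opioid receptor | schedule = Fluo4 dye loading 45 min at room temperature, 110 s recording | measure = B-scored integrated calcium fluorescence ratio | signal = Fluo4 calcium-sensitive dye fluorescence, kinetic, 1 Hz baseline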
TRPC6 inh: blocks the mouse TRPC6 cation channel | HEK293-TRPC6, membrane potential dye, ACh-evoked depolarization; hits give low values | Q61143 | B-score at 10 µM | hit rate 1.1% among 310,000 | AID 2553;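 active means B-score under library mean minus 3 SD, initial fluorescence not abnormally high, positive integrated signal ratio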;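 further: B-score derived from integrated fluorescence ratio over the kinetic read; more negative B-score means stronger inhibition of depolarization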
Kir21 block: blocks the mouse Kir2.1 inward-rectifier potassium channel | B-score at 10 µM | hit rate 0.85% among 310,000 | HEK293-Kir2.1, FluxOR thallium flux fluorescence; hits give low values | P35561;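 active means fluorescence ratio B-score at or below minus 3 SD of library scores, with starting-brightness B-score within 2 SD, cut at about -4.2 in these data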;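 further: channel flux triggered by added potassium and thallium sulfate stimulus; B-score of peak minus minimum fluorescence over baseline after thallium stimulus; more negative B-score means stronger Kir2.1 block with less thallium influx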
Target sequence (P35561 whole entry, looked up): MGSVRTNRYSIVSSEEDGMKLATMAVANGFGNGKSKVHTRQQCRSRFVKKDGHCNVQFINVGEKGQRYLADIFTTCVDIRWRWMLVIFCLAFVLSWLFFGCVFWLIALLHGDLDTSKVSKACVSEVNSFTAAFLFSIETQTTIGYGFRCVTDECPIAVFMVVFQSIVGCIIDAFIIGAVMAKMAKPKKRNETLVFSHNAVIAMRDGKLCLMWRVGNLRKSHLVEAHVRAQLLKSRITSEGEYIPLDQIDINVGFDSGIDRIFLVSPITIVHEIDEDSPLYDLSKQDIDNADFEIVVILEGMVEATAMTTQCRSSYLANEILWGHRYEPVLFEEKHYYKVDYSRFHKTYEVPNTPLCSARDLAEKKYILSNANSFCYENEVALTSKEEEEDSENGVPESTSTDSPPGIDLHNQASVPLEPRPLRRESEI
TRPC4 PAM: TRPC4 (mouse) allosteric potentiation; Q9QUQ5; HEK293 TRPC4beta/mu-opioid, DAMGO EC20, Fluo-4 Ca2+ flux; hits give high values; B-score at 10 µM; hit rate 0.42% among 310,000; AID 2227;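 active means B-score of calcium response area above 5 SD of library B-scores, with initial fluorescence ratio within 5 SD of library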;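 further: B-score of integrated fluorescence ratio over time as area under calcium response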
TRPC4 inh: TRPC4 (mouse) channel inhibition; HEK293 TRPC4beta/mu-opioid, DAMGO-evoked Fluo4 calcium flux; hits give low values; B-score at 10 µM; hit rate 0.39% among 300,000; Q9QUQ5; AID 2247;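 active means B-score over 3 SD under the library average, no early fluorescence shift, positive overall ratio signal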
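Assay system: Stable TRPC4beta/mu-opioid receptor HEK293 cells | Reagent: DAMGO in two steps, submaximal then maximal | Compound dosing: Single concentration per test compound | Signal: Fluo4 Ca2+ flux fluorescence | Evaluation: Per-well B score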
TRPC6 act: mouse TRPC6 channel activation; Q61143; HEK293-TRPC6 membrane potential dye fluorescence; hits give high values; B-score at 10 µM; hit rate 0.13% among 310,000; AID 2550;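 active means B-score of the integrated fluorescence ratio above library mean plus 3 SD, and starting fluorescence ratio within library mean plus 5 SD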;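 further: higher score means more depolarization so channel activation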
TRPC4 sel inh 2: second check of whether TRPC6 inhibitors also affect mouse TRPC4; shares compounds with TRPC6 inh; HEK293 TRPC4/MOR, membrane potential dye fluorescence; channel activated by saturating DAMGO dose; inhibition, % at 10 µM; hit rate 42% among 920; AID 2776;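 active means compounds whose fluorescence signal differed from control wells by over 3 SD, either direction, in both duplicate plates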
TRPC4 spec: mouse TRPC4 off-target activity of TRPC6 inhibitors. shares compounds with TRPC6 inh. HEK293 TRPC4/mu-opioid, membrane potential fluorescence. activity change, negative = inhibition, % at 10 µM. hit rate 61% among 920. AID 2777;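 active means rise or fall in signal beyond 3 SD of buffer-only wells in both replicate plates, either sign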;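 further: integrated kinetic ratio of fluorescence range over baseline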
HEK293 MPD ctr 2-1: second check of TRPC6 inhibitor effects in parental HEK293 cells. shares compounds with TRPC6 inh. parental HEK293 membrane potential dye fluorescence; maximal acetylcholine challenge after compound addition. signal change vs control, % at 10 µM. hit rate 31% among 920;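 active means membrane potential signal moving either way by over 3 SD of the maximum-effect control, in both duplicate plates, meaning non-specific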
HEK293 MPD ctr-1: counter-screen for TRPC6 inhibitors: effect in parental HEK293 cells | shares compounds with TRPC6 inh | parental HEK293 membrane potential dye fluorescence | membrane potential signal change, % at 10 µM | hit rate 60% among 920;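 active means membrane potential signal shifting up or down by more than 3 SD of buffer-only wells, on both duplicate plates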
HEK293 MPD ctr-2: checks TRPC6 modulator effects in parental HEK293 cells; shares compounds with TRPC6 inh; membrane potential dye fluorescence; membrane potential signal change, % at 10 µM; hit rate 51% among 2,400;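 active means membrane potential signal moves up or down beyond 5 SD from buffer-only wells, on both duplicate plates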
HEK293 MPD ctr 2-2: second counter-screen for TRPC6 modulators: effect in parental HEK293 cells | shares compounds with TRPC6 inh | membrane potential dye fluorescence; after compound, maximal acetylcholine stimulation | inhibition, % at 10 µM | hit rate 14% among 2,400 | AID 488926;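 active means membrane potential signal drops by more than 5 SD from the mean control signal, in both duplicate plates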;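 further: plate controls were acetylcholine ECmax control wells for no effect and buffer only wells for full effect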
TRPC4 ctr mod: selectivity of TRPC6 modulators against mouse TRPC4; shares compounds with TRPC6 inh; HEK293 TRPC4/mu-opioid, membrane potential fluorescence; percent change from control (negative = decrease, positive = increase), % at 10 µM; hit rate 69% among 2,400;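 active means membrane potential signal moved up or down beyond 5 SD of buffer control wells, in both duplicate plates, actives on both sides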;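 further: plate controls were assay buffer wells for no effect and DAMGO maximal-effect wells for full effect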
TRPC4 ctr inh 2: mouse TRPC4 off-target activity of TRPC6 modulators, second screen; hit rate 55% among 2,400; inhibition, % at 10 µM; HEK293 TRPC4/mu-opioid, membrane potential dye fluorescence; stimulated with maximal-effect DAMGO; shares compounds with TRPC6 inh; AID 488928;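 active means drop in membrane potential signal beyond 5 SD of the control wells in both duplicate plates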;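 further: TRPC4 counter screen for TRPC6 hits run under conditions tuned for TRPC6 not TRPC4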
TRPC6 inh conf: mouse TRPC6 inhibitor confirmation. HEK293-TRPC6, membrane potential dye, ACh-evoked depolarization. shares compounds with TRPC6 inh. inhibition, % at 10 µM. hit rate 43% among 3,300;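 active means fluorescence ratio falls more than 5 SD below the full-stimulation control mean, in both duplicate runs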;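 further: integrated fluorescence ratio of peak minus minimum over baseline after agonist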
TRPC6 act confirm: mouse TRPC6 activator confirmation. activation, % at 10 µM. shares compounds with TRPC6 inh. HEK293-TRPC6 membrane potential dye fluorescence, FDSS. AID 488961. hit rate 11% among 2,800;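 active means ratio signal rise beyond 5 SD above unstimulated control wells' mean, seen in both duplicate runs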;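 further: plate controls were buffer EC0 wells for no effect and acetylcholine ECmax response for full effect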
* marks the source's active call; other numbers are inactive results. Most compounds without a hit are left out; they make up all but 2.9% or so of the library.

Screening COc1ccc(-c2cc3nc(C)cc(NCCO)n3n2)cc1 returned TRPC4 agonist inactive, TRPC6 inh -9*, Kir21 block -0.53, TRPC4 PAM inactive, TRPC4 inh inactive, TRPC6 act inactive, HEK293 MPD ctr-2 -300%*, HEK293 MPD ctr 2-2 inactive, TRPC4 ctr mod -48%*, TRPC4 ctr inh 2 49%*, TRPC6 inh conf 72%* and TRPC6 act confirm inactive.
CC(C)Cc1ccc(C2=CSC3=NCCN23)cc1 was read as TRPC4 agonist inactive, TRPC6 inh -5.8*, Kir21 block 1.1, TRPC4 PAM inactive, TRPC4 inh inactive, TRPC6 act inactive, HEK293 MPD ctr-2 94%*, HEK293 MPD ctr 2-2 inactive, TRPC4 ctr mod inactive, TRPC4 ctr inh 2 55%* and TRPC6 inh conf 48%*.
CC1(c2ccc(OC(F)F)cc2)NC(=O)N(CC(=O)Nc2ccc(F)cc2)C1=O (stereo unspecified) was read as TRPC4 agonist inactive, TRPC6 inh inactive, Kir21 block -0.86, TRPC4 PAM inactive, TRPC4 inh inactive and TRPC6 act inactive.
`COc1ccccc1/C=C/C=C1N=C(/C=C/c2ccc(Cl)cc2)OC/1=O` gave TRPC4 agonist inactive, TRPC6 inh -5.9*, Kir21 block -3.2, TRPC4 PAM inactive, TRPC4 inh inactive, TRPC6 act inactive, HEK293 MPD ctr-2 554%*, HEK293 MPD ctr 2-2 inactive, TRPC4 ctr mod 32%*, TRPC4 ctr inh 2 inactive and TRPC6 inh conf inactive.
COc1ccc(-c2nc(CN3CCN(C(=O)c4ccco4)CC3)c(C)o2)cc1OC was read as TRPC4 agonist inactive, TRPC6 inh inactive, Kir21 block 1.4, TRPC4 PAM inactive, TRPC4 inh inactive and TRPC6 act inactive.
For COc1ccccc1Cn1[nH]nnc1=S the results were TRPC4 agonist inactive, TRPC6 inh inactive, Kir21 block 0.3, TRPC4 PAM inactive, TRPC4 inh inactive and TRPC6 act inactive.
Screening CCOC(=O)N1CCN(C(=O)c2ccccc2Oc2ccccc2)CC1 returned TRPC4 agonist inactive, TRPC6 inh -6.1*, Kir21 block -0.09, TRPC4 PAM inactive, TRPC4 inh inactive, TRPC6 act inactive, HEK293 MPD ctr-2 94%*, HEK293 MPD ctr 2-2 inactive, TRPC4 ctr mod 26%*, TRPC4 ctr inh 2 inactive and TRPC6 inh conf 67%*.
For Cc1cc(NC(=O)C(C)SCC(=O)O)no1 (stereo unspecified) the results were TRPC4 agonist inactive, TRPC6 inh inactive, Kir21 block 0.51, TRPC4 PAM inactive, TRPC4 inh inactive and TRPC6 act inactive.
Screening Cc1nnc(C)c2c(C)n(-c3ccccc3)c(C)c12 returned TRPC4 agonist inactive, TRPC6 inh -5*, Kir21 block 1.1, TRPC4 PAM inactive, TRPC4 inh inactive, TRPC6 act inactive, HEK293 MPD ctr-2 -127%*, HEK293 MPD ctr 2-2 inactive, TRPC4 ctr mod -22%*, TRPC4 ctr inh 2 50%*, TRPC6 inh conf 45%* and TRPC6 act confirm inactive.
`CCOC(=O)c1c(NC(=O)CSc2nnc(C)s2)sc2c1CCN(C)C2` gave TRPC4 agonist inactive, TRPC6 inh -5.8*, Kir21 block 0.72, TRPC4 PAM inactive, TRPC4 inh inactive, TRPC6 act inactive, HEK293 MPD ctr-2 -65%*, HEK293 MPD ctr 2-2 inactive, TRPC4 ctr mod -16%*, TRPC4 ctr inh 2 inactive, TRPC6 inh conf inactive and TRPC6 act confirm inactive.
CC(C)CN(C(=O)COC(=O)c1c2c(nc3ccccc13)CCC2)c1c(N)n(Cc2ccccc2)c(=O)[nH]c1=O was read as TRPC4 agonist inactive, TRPC6 inh inactive, Kir21 block 1.1, TRPC4 PAM inactive, TRPC4 inh inactive and TRPC6 act inactive.
For CN(C)CCNc1c2c(nc3ccccc13)CCC2 the results were TRPC4 agonist inactive, TRPC6 inh -9.1*, Kir21 block 0.21, TRPC4 PAM inactive, TRPC4 inh inactive, TRPC6 act inactive, HEK293 MPD ctr-2 -202%*, HEK293 MPD ctr 2-2 110%*, TRPC4 ctr mod -36%*, TRPC4 ctr inh 2 77%*, TRPC6 inh conf 74%* and TRPC6 act confirm inactive.
Screening Cc1ccc(C(C)(O)CS(=O)(=O)Cc2ccccc2Cl)cc1 (stereo unspecified) returned TRPC4 agonist inactive, TRPC6 inh inactive, Kir21 block -0.08, TRPC4 PAM inactive, TRPC4 inh inactive and TRPC6 act inactive.
`CC(C)c1c(C(=O)N/N=C/c2ccccc2OCc2c(F)cccc2Cl)nnn1-c1nonc1N` gave TRPC4 agonist inactive, TRPC6 inh inactive, Kir21 block 0.13, TRPC4 PAM inactive, TRPC4 inh inactive and TRPC6 act inactive.
